From ChEMBL document CHEMBL4732112, “Synthesis and in vitro evaluation of novel spiroketopyrazoles as acetyl-CoA carboxylase inhibitors and potential antitumor agents” (Eur J Med Chem, 2021)
Activity calls are given as the source filed them. The calls are words filed in the database; no cut-off is given here.

Columns and labels:
Acetyl-CoA carboxylase 1 = Acetyl-CoA carboxylase 1 (Homo sapiens, UniProt Q13085); test: Inhibition of ACC1 in human HepG2 cells assessed as reduction in intracellular triglyceride level measured after 48 hrs by GPO-PAP method; assay type: cell-based; conditions: dose 1-10 µM
Outline: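 HepG2 cells plated and exposed to the compound at several concentrations for 48 h. Cells washed with PBS, lysed in 1% Triton X-100 and spun 12000 rpm, 4 °C, 15 min. Malonyl-CoA measured by ELISA kit and triglyceride by GPO-POP kit, each normalised to BCA protein. Reported relative to control, mean ± SD, n=3.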

HepG2 [1] = test: Cell cycle arrest in human HepG2 cells assessed as accumulation at G2/M phase at 1 uM measured after 48 hrs by propidium iodide staining based flow cytometry (reference value: 13.58%); assay type: functional
HepG2 [2] = test: Cell cycle arrest in human HepG2 cells assessed as accumulation at S phase at 5 uM measured after 48 hrs by propidium iodide staining based flow cytometry (reference value: 30.18%); assay type: functional
HepG2 [3] = test: Cell cycle arrest in human HepG2 cells assessed as accumulation at G2/M phase at 5 uM measured after 48 hrs by propidium iodide staining based flow cytometry (reference value: 13.58%); assay type: functional
HepG2 [4] = test: Cell cycle arrest in human HepG2 cells assessed as reduction in CDK4 expression measured after 48 hrs by Western blot analysis; assay type: functional, cell-based; conditions: dose 1-10 µM
Outline: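 HepG2 cells treated for 48 h and lysed. Lysates cleared at 12000 rpm for 15 min and protein measured by BCA. Run on SDS-PAGE, transferred to PVDF, blocked in 5% BSA, primary antibody at 4 °C overnight, then DyLight 800 secondary. Infrared imaging and densitometry against β-actin. Mean ± SD, n=3.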

HepG2 [5] = test: Induction of apoptosis in human HepG2 cells assessed as increase in early apoptotic cells measured after 48 hrs by Annexin V-FITC/propidium iodide staining based flow cytometry; assay type: functional, cell-based; conditions: dose 1-10 µM
Outline: (§1)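 HepG2 cells incubated with the stated concentrations for 48 h, harvested, and stained with Annexin V-FITC and propidium iodide protected from light. Viable, early apoptotic, late apoptotic and necrotic fractions quantified by flow cytometry. Mean ± SD, n=3.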

HepG2 [6] = test: Induction of apoptosis in human HepG2 cells assessed as viable cells at 1 uM measured after 48 hrs by Annexin V-FITC/propidium iodide staining based flow cytometry (reference value: 95.6%); assay type: functional; conditions: read-out: Activity; outline: as §1
HepG2 [7] = test: Induction of apoptosis in human HepG2 cells assessed as viable cells at 5 uM measured after 48 hrs by Annexin V-FITC/propidium iodide staining based flow cytometry (reference value: 95.6%); assay type: functional; conditions: read-out: Activity
HepG2 [8] = test: Induction of apoptosis in human HepG2 cells assessed as necrotic cells at 5 uM measured after 48 hrs by Annexin V-FITC/propidium iodide staining based flow cytometry (reference value: 0.22%); assay type: functional; outline: as §1
HepG2 [9] = test: Induction of apoptosis in human HepG2 cells assessed as increase in caspase-3 activation at 1 to 10 uM measured after 48 hrs by Western blot analysis; assay type: functional, cell-based; conditions: dose 1-10 µM
Outline: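 Western blots for Bcl-2, Bax, cleaved caspase-3 and cleaved PARP in HepG2 cells after 48 h treatment (1, 5, 10 μM for PARP). Lysates cleared, protein quantified by BCA, run on SDS-PAGE to PVDF, blocked in 5% BSA, primary overnight at 4 °C, DyLight 800 secondary. Infrared scanning and densitometry normalized to β-actin. Mean ± SD, n=3.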

HepG2 [10] = test: Antiproliferative activity against human HepG2 cells assessed as combination index at 0.175 uM measured after 72 hrs in presence of 0.35 uM doxorubicin by MTT assay; assay type: functional
HepG2 [11] = test: Antiproliferative activity against human HepG2 cells assessed as combination index at 0.0875 uM measured after 72 hrs in presence of 0.175 uM doxorubicin by MTT assay; assay type: functional

With CC(C)(C)n1cc2c(n1)C(=O)CC1(CCN(C(=O)c3cc(-c4ccncc4)nc4ccccc34)CC1)O2 the inhibition (Acetyl-CoA carboxylase 1) was “Dose-dependent effect”, the Activity (HepG2 [1]) was 10.86% and the Activity (HepG2 [2]) was 14.71%. The Activity (HepG2 [3]) was 6.46%, the Activity (HepG2 [4]) was “Dose-dependent effect” and the Activity (HepG2 [5]) was “Dose-dependent effect”. It also gave a viability at 1 µM (HepG2 [6]) of 72.1%, a viability at 5 µM (HepG2 [7]) of 44.8% and an Activity (HepG2 [8]) of 3.72%. The Activity (HepG2 [9]) was “Active”, the CI (HepG2 [10]) was 0.737 and the CI (HepG2 [11]) was 0.713.
